Measurements reported in ChEMBL document CHEMBL2375228, “4-Bromo-2-(piperidin-1-yl)thiazol-5-yl-phenyl methanone (12b) inhibits Na+/K(+)-ATPase and Ras oncogene activity in cancer cells” (Eur J Med Chem, 2013).
Active and inactive are the calls of the source. The rule behind the calls is not given here.

What was measured:
A549 [1] = experiment: Cytotoxicity against human A549 cells after 72 hrs by MTT assay; assay type: functional, cell-based; conditions: A549, 72 h
In short: (§1)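 Cells grown in RPMI with 10% heat-inactivated fetal calf serum and exposed to compound for 72 h. Overall growth read by MTT colorimetric assay; IC50 derived from it. Six replicates per condition.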

Hs 683 [2] = experiment: Ratio of perillyl alcohol IC50 to compound IC50 for human Hs683 cells; assay type: functional
Hs 683 [3] = experiment: Cytostatic activity against human Hs683 cells at 40 uM after 48 to 72 hrs by videomicroscopic analysis relative to control; assay type: functional
In short: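 Hs683 glioma cells, untreated or at 40 µM, filmed by computer-assisted phase-contrast videomicroscopy over 72 h, one image every 4 min (1080 images), in triplicate. Growth rate = cell count in last image / first image. GGR index = treated ratio / control ratio.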

[4] = Selectivity index for human U373 cells over NMRI mouse astrocytes; design: species or system U-373MG ATCC
Cavia porcellus [5] = organism: Cavia porcellus; experiment: Inhibition of ouabain-insensitive Mg++ATPase in guinea pig brain homogenate at 0.1 to 1mM; assay type: tissue-based
In short: (§2)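 Brain and kidney homogenates in 110 mM NaCl, 20 mM KCl, 5 mM MgCl2, 50 mM Tris-HCl pH 7.6 with 5 mM ATP; 10 min preincubation at 37 °C, 30 min reaction. Ouabain-insensitive Mg++ATPase activity measured with 3.6 mM ouabain across 0.1–1.0 mM compound.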

SK-MEL-28 [6] = experiment: Ratio of perillyl alcohol IC50 to compound IC50 for human SK-MEL-28 cells; assay type: functional
Cavia porcellus [7] = organism: Cavia porcellus; experiment: Non competitive inhibition of guinea pig kidney Na+/K+-ATPase by double reciprocal plot analysis in presence of Na+
Hs 683 [8] = experiment: Inhibition of RAS oncogene activity in human Hs683 cells at 40 uM after 30 seconds by ELISA relative to control; assay type: cell-based
In short: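 Hs683 glioma cells exposed 30 s at 40 µM, lysed on ice for 15 min, 100 µg protein used. Active Ras captured on GST-Raf-RBD glutathione plate, detected with H-Ras primary and HRP secondary antibodies, read by chemiluminescence. Compared with untreated cells.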

PC-3 [9] = experiment: Cytotoxicity against human PC3 cells after 72 hrs by MTT assay; assay type: functional, cell-based; conditions: PC-3, 72 h; in short: as §1
[10] = Chemical stability of the compound in water after 72 hrs by mass spectroscopic analysis; assay type: physicochemical; conditions: buffer
In short: (§3)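 5 mM DMSO stock diluted 100-fold in water or RPMI and held at 37 °C for 72 h. Samples infused into ESI-QTOF MS (positive mode, scan 110–950 m/z) with FA 0.2%-MeOH 50:50 as solvent.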

MCF7 [11] = experiment: Ratio of perillyl alcohol IC50 to compound IC50 for human MCF7 cells; assay type: functional
Cavia porcellus [12] = organism: Cavia porcellus; experiment: Non competitive inhibition of guinea pig brain Na+/K+-ATPase by double reciprocal plot analysis in presence of Na+; assay type: tissue-based
Cavia porcellus [13] = organism: Cavia porcellus; experiment: Uncompetitive inhibition of purified guinea pig brain Na+/K+-ATPase by double reciprocal plot analysis in presence of ATP; assay type: tissue-based
Cavia porcellus [14] = organism: Cavia porcellus; experiment: Uncompetitive inhibition of purified guinea pig kidney Na+/K+-ATPase by double reciprocal plot analysis in presence of ATP
Cavia porcellus [15] = organism: Cavia porcellus; experiment: Inhibition of guinea pig brain Na+/K+-ATPase at 1 mM preincubated for 10 mins measured after 30 mins relative to control
MCF7 [16] = experiment: Cytotoxicity against human MCF7 cells after 72 hrs by MTT assay; assay type: functional, cell-based; conditions: MCF7, 72 h; in short: as §1
[17] = Inhibition of Na+/K+-ATPase in guinea pig whole brain homogenate preincubated for 10 mins measured after 30 mins; assay type: tissue-based, Cavia porcellus
[18] = Inhibition of Na+/K+-ATPase in guinea pig kidney homogenate preincubated for 10 mins measured after 30 mins; assay type: tissue-based, Cavia porcellus
A549 [19] = experiment: Ratio of perillyl alcohol IC50 to compound IC50 for human A549 cells; assay type: functional
PC-3 [20] = experiment: Ratio of perillyl alcohol IC50 to compound IC50 for human PC3 cells; assay type: functional
[21] = Growth inhibition of NMRI mouse astrocytes after 72 hrs by MTT assay; assay type: cell-based; conditions: Astrocyte
Cavia porcellus [22] = organism: Cavia porcellus; experiment: Inhibition of guinea pig kidney Na+/K+-ATPase alpha1 preincubated for 10 mins measured after 30 mins relative to POH
[23] = Inhibition of guinea pig brain Na+/K+-ATPase alpha2 preincubated for 10 mins measured after 30 mins; design: species or system Cavia porcellus
Cavia porcellus [24] = organism: Cavia porcellus; experiment: Inhibition of guinea pig kidney Na+/K+-ATPase at 1 mM preincubated for 10 mins measured after 30 mins relative to control
Cavia porcellus [25] = organism: Cavia porcellus; experiment: Non competitive inhibition of guinea pig brain Na+/K+-ATPase by double reciprocal plot analysis in presence of K+; assay type: tissue-based
[26] = Inhibition of guinea pig brain Na+/K+-ATPase alpha3 preincubated for 10 mins measured after 30 mins; design: species or system Cavia porcellus
[27] = Growth inhibition of NMRI mouse astrocytes at 30 to 300 uM after 72 hrs by MTT assay; assay type: cell-based, Astrocyte; conditions: read-out: GI
In short: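 Mouse astrocyte primocultures were plated in uncoated T25 flasks for 72 h, medium was changed and cells grown to confluence. Tested at 0, 30, 60 and 300 µM by MTT colorimetric assay.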

Cavia porcellus [28] = organism: Cavia porcellus; experiment: Non competitive inhibition of guinea pig kidney Na+/K+-ATPase by double reciprocal plot analysis in presence of K+
Cavia porcellus [29] = organism: Cavia porcellus; experiment: Inhibition of guinea pig kidney Na+/K+-ATPase-mediated K+-activated-p-nitrophenylphosphatase activity
In short: (§4)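 Purified guinea pig brain or kidney Na+/K+-ATPase preparations; K+-activated p-nitrophenylphosphatase activity = total activity minus basal activity, with basal measured by replacing KCl with 1 mM ouabain. Mean ± SEM of 3 experiments.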

[30] = Inhibition of guinea pig kidney Na+/K+-ATPase alpha1 preincubated for 10 mins measured after 30 mins; design: species or system Cavia porcellus
[31] = Cytotoxicity against human Hs683 cells after 72 hrs by MTT assay; assay type: functional, cell-based; conditions: Hs 683, 72 h; in short: as §1
[32] = Ratio of perillyl alcohol IC50 to compound IC50 for human U373 cells; assay type: functional, U-373MG ATCC
Cavia porcellus [33] = organism: Cavia porcellus; experiment: Inhibition of guinea pig brain Na+/K+-ATPase-mediated K+-activated-p-nitrophenylphosphatase activity; in short: as §4
SK-MEL-28 [34] = experiment: Cytotoxicity against human SK-MEL-28 cells after 72 hrs by MTT assay; assay type: functional, cell-based; conditions: SK-MEL-28, 72 h; in short: as §1
Cavia porcellus [35] = organism: Cavia porcellus; experiment: Inhibition of ouabain-insensitive Mg++ATPase in guinea pig kidney homogenate at 0.1 to 1mM; assay type: tissue-based; in short: as §2
Hs 683 [36] = experiment: Selectivity index for NMRI mouse astrocytes over human Hs683 cells
Hs 683 [37] = experiment: Inhibition of RAS oncogene activity in human Hs683 cells 40 uM after 30 seconds by ELISA relative to POH; assay type: cell-based
[38] = Cytotoxicity against human U373 cells after 72 hrs by MTT assay; assay type: functional, cell-based, U-373MG ATCC; conditions: U373 MG; in short: as §1
[39] = Chemical stability of the compound in RPMI culture medium after 72 hrs by mass spectroscopic analysis; assay type: physicochemical; in short: as §3
Hs 683 [40] = experiment: Inhibition of RAS oncogene activity in human Hs683 cells at 2 mM after 5 to 29 mins by ELISA; assay type: cell-based; conditions: in the assay text read “5 to 20 mins” for “5 to 29 mins”
In short: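 Hs683 glioma cells treated with 2 mM for 5 and 20 min, lysed, 100 µg protein used. GTP-Ras captured by GST-Raf-RBD and detected with H-Ras antibody, HRP secondary and chemiluminescence.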

SMILES: O=C(c1ccccc1)c1sc(N2CCCCC2)nc1Br
- IC50 (A549 [1]): 48 µM
- Ratio IC50 (Hs 683 [2]): 10
- Activity (Hs 683 [3]): 40%
- Selectivity Index [4]: >5
- inhibition (Cavia porcellus [5]): inactive
- Ratio IC50 (SK-MEL-28 [6]): 10
- inhibition (Cavia porcellus [7]): Active
- inhibition (Hs 683 [8]): > 50%
- IC50 (PC-3 [9]): 62 µM
- Stability [10]: Unstable
- Ratio IC50 (MCF7 [11]): 10
- inhibition (Cavia porcellus [12]): Active
- inhibition (Cavia porcellus [13]): Active
- inhibition (Cavia porcellus [14]): Active
- inhibition (Cavia porcellus [15]): > 50%
- IC50 (MCF7 [16]): 35 µM
- IC50 [17]: 350 µM
- IC50 [18]: 550 µM
- Ratio IC50 (A549 [19]): 10
- Ratio IC50 (PC-3 [20]): 10
- IC50 [21]: > 300 µM
- Ratio (Cavia porcellus [22]): 3
- IC50 [23]: 250 µM
- inhibition (Cavia porcellus [24]): > 50%
- inhibition (Cavia porcellus [25]): Active
- IC50 [26]: 250 µM
- inhibition at 72 h, up to 300 µM [27]: < 50%
- inhibition (Cavia porcellus [28]): Active
- inhibition (Cavia porcellus [29]): inactive
- IC50 [30]: 550 µM
- IC50 [31]: 38 µM
- Ratio IC50 [32]: 10
- inhibition (Cavia porcellus [33]): Active
- IC50 (SK-MEL-28 [34]): 91 µM
- inhibition (Cavia porcellus [35]): inactive
- Selectivity Index (Hs 683 [36]): >5
- Ratio (Hs 683 [37]): 40
- IC50 [38]: 78 µM
- Stability [39]: Unstable

SMILES: COC(=O)c1sc2nc(N3CCOCC3)sc2c1C
- IC50 (A549 [1]): 96 µM
- IC50 (PC-3 [9]): > 100 µM
- IC50 (MCF7 [16]): 78 µM
- IC50 [31]: 92 µM
- IC50 (SK-MEL-28 [34]): > 100 µM
- IC50 [38]: > 100 µM

SMILES: CCOC(=O)c1sc(N2CCCC2)nc1Cl
- IC50 (A549 [1]): 61 µM
- IC50 (PC-3 [9]): 78 µM
- IC50 (MCF7 [16]): 79 µM
- IC50 [31]: 54 µM
- IC50 (SK-MEL-28 [34]): 82 µM
- IC50 [38]: > 100 µM

SMILES: N#Cc1sc(N2CCCC2)nc1Cl
- IC50 (A549 [1]): > 100 µM
- IC50 (PC-3 [9]): > 100 µM
- IC50 (MCF7 [16]): 99 µM
- IC50 [31]: > 100 µM
- IC50 (SK-MEL-28 [34]): > 100 µM
- IC50 [38]: > 100 µM

SMILES: O=C(c1ccccc1)c1sc(N2CCOCC2)nc1Cl
- IC50 (A549 [1]): 78 µM
- IC50 (PC-3 [9]): > 100 µM
- IC50 (MCF7 [16]): 70 µM
- IC50 [31]: > 100 µM
- IC50 (SK-MEL-28 [34]): > 100 µM
- IC50 [38]: 92 µM

SMILES: C=C(C)[C@@H]1CC=C(CO)CC1 [PERILLYL ALCOHOL]
- IC50 (A549 [1]): > 1000 µM
- inhibition (Hs 683 [40]): Active
- IC50 (PC-3 [9]): > 1000 µM
- IC50 (MCF7 [16]): > 1000 µM
- IC50 [31]: > 1000 µM
- IC50 (SK-MEL-28 [34]): > 1000 µM
- IC50 [38]: > 1000 µM

SMILES: O=C(c1ccccc1)c1sc(N2CCOCC2)nc1Br
- IC50 (A549 [1]): 84 µM
- IC50 (PC-3 [9]): > 100 µM
- IC50 (MCF7 [16]): 51 µM
- IC50 [31]: 93 µM
- IC50 (SK-MEL-28 [34]): > 100 µM
- IC50 [38]: > 100 µM

SMILES: CSc1nc(Cl)c(C(=O)c2ccccc2)s1
- IC50 (A549 [1]): > 100 µM
- IC50 (PC-3 [9]): > 100 µM
- IC50 (MCF7 [16]): 91 µM
- IC50 [31]: > 100 µM
- IC50 (SK-MEL-28 [34]): > 100 µM
- IC50 [38]: > 100 µM

SMILES: N#Cc1sc(N2CCCCC2)nc1Br
- IC50 (A549 [1]): 93 µM
- IC50 (PC-3 [9]): > 100 µM
- IC50 (MCF7 [16]): 77 µM
- IC50 [31]: 84 µM
- IC50 (SK-MEL-28 [34]): > 100 µM
- IC50 [38]: > 100 µM
